Published values pooled from the literature.
SLC47A2: Multidrug and toxin extrusion protein 2 (SLC47A2, Homo sapiens, UniProt Q86VL8)
murD: UDP-N-acetylmuramoylalanine--D-glutamate ligase (murD, Escherichia coli K-12, UniProt P14900)
PDE8A: High affinity cAMP-specific and IBMX-insensitive 3',5'-cyclic phosphodiesterase 8A (PDE8A, Homo sapiens, UniProt O60658)
ALOX5: Polyunsaturated fatty acid 5-lipoxygenase (ALOX5, Homo sapiens, UniProt P09917)
CYP2A6: Cytochrome P450 2A6 (CYP2A6, Homo sapiens, UniProt P11509)
BCKDK: Branched-chain alpha-ketoacid dehydrogenase kinase (BCKDK, Homo sapiens, UniProt O14874)
RARG: Retinoic acid receptor gamma (RARG, Homo sapiens, UniProt P13631)
HDAC8: Histone deacetylase 8 (HDAC8, Homo sapiens, UniProt Q9BY41)
PTPN7: Tyrosine-protein phosphatase non-receptor type 7 (PTPN7, Homo sapiens, UniProt P35236)

| Structure (SMILES) | target | test | system | conditions | IC50 |
| --- | --- | --- | --- | --- | --- |
| CN(C)CCC=C1c2ccccc2CCc2ccccc21 | SLC47A2 | transporter uptake, inhibitor, radiometric | HEK293 | 5 min | > 500 µM |
| O=C(NO)c1ccc(NC(=O)C2(c3ccc(F)cc3)CCCC2)c(F)c1 | Histone deacetylase 1 (HDAC1, Homo sapiens, UniProt Q13547) | enzyme activity, inhibitor | – | – | 0.204 µM |
| O=C(Nc1ccc(C=NNS(=O)(=O)c2ccc3ccccc3c2)cc1)c1ccccc1Br | murD | enzyme activity, inhibitor, absorbance | – | – | 55 µM |
| COc1cc(C[C@H]2C(=O)OC[C@@H]2Cc2ccc(OC)c(OC)c2)ccc1O | PDE8A | enzyme activity, inhibitor | – | – | > 20 µM |
| CCCCCCCCCCCCCCCc1cccc(O)c1C(=O)O | Histone acetyltransferase KAT2B (KAT2B, Homo sapiens, UniProt Q92831) | enzyme activity, inhibitor, radiometric | – | – | > 200 µM |
| CC(C)=CCC[C@@]1(C)C(CC[C@H]2[C@]3(C)CC[C@H](O)C(C)(C)O[C@H]3CC[C@@]2(C)O)=C(C)CC[C@H]1O | ATP-dependent translocase ABCB1 (ABCB1, Homo sapiens, UniProt P08183) | transporter efflux, inhibitor, fluorescence | KB-V1 | 10 min | 20 to 50 µM |
| NC(=O)c1ccc[n+]([C@@H]2O[C@H](COP(=O)([O-])OP(=O)(O)OC[C@H]3O[C@@H](n4cnc5c(N)ncnc54)[C@H](O)[C@@H]3O)[C@@H](O)[C@H]2O)c1 | Protein mono-ADP-ribosyltransferase PARP10 (PARP10, Homo sapiens, UniProt Q53GL7) | enzyme activity, inhibitor | – | – | 456 µM |
| C=C(C)[C@@H]1CCC(C)=C[C@H]1c1c(O)cc(CCC)cc1O | ALOX5 | enzyme activity, inhibitor | – | – | 4.9 µM |
| C=CC(=O)Nc1cc(Nc2nccc(Nc3cc(Cl)c(F)cc3C(C)(C)O)n2)c(OC)cc1N1CC[C@@H](N(C)C)C1 | CYP2A6 | enzyme activity, inhibitor | human, liver microsomes | – | > 30 µM |
| CCc1cc(/C(C)=N/OCc2ccc(C3CCCCC3)c(C(F)(F)F)c2)ccc1CN1CC(C(=O)O)C1 | CYP2A6 | enzyme activity, inhibitor | human, liver microsomes | 20 min | > 1.1 µM |
| CCS(=O)(=O)N1CC(CC#N)(n2cc(-c3ncnc4[nH]ccc34)cn2)C1 | SLC47A2 | transporter uptake, inhibitor, radiometric | – | 2 min | 13.7 µM |
| CSCC[C@H](NC(=O)[C@H](Cc1c[nH]c2ccccc12)NC(=O)CNC(=O)[C@H](Cc1ccc(O)cc1)NC(=O)[C@H](C)NC(=O)[C@@H](CCC(=O)O)NC(=O)CN1CCN(CC(=O)O)CCN(CC(=O)O)CCN(CC(=O)O)CC1)C(=O)N[C@@H](CC(=O)O)C(=O)N[C@@H](Cc1cccc2ccccc12)C(N)=O | Gastrin/cholecystokinin type B receptor (Rattus norvegicus, UniProt P30553) | ligand displacement, radioligand | – | – | 0.00192 µM |
| CCCCCc1cc(O)c(C/C=C(\C)CCC=C(C)C)c(O)c1 | ALOX5 | enzyme activity, inhibitor | – | – | 0.7 µM |
| CCCCc1ncc(/C=C(\Cc2cccs2)C(=O)O)n1Cc1ccc(C(=O)O)cc1 | BCKDK | enzyme activity, inhibitor | – | – | 76.4 µM |
| N[C@@H](CC(=O)N1CCN(C(c2ccc(F)cc2)c2ccc(F)cc2)CC1)C(=O)N1Cc2ccccc2C1 | Dipeptidyl peptidase 8 (Homo sapiens, UniProt Q6V1X1) | enzyme activity, inhibitor | – | – | 0.128 µM |
| Cc1ccc(-c2cc(-c3ccc(-c4ccc(C(=O)O)cc4)[nH]3)nc3c(C(C)C)cccc23)cc1 | RARG | reporter gene, antagonist | – | – | > 3.3 µM |
| CC/C=C\C/C=C\C/C=C\C/C=C\C/C=C\CCCC(=O)O | DNA polymerase subunit gamma-1 (POLG, Homo sapiens, UniProt P54098) | enzyme activity, inhibitor | – | – | 23.9 µM |
| O=c1c(O)c(-c2ccc(O)cc2)oc2cc(O)cc(O)c12 | HDAC8 | enzyme activity, inhibitor | – | – | 7.8 µM |

| Structure (SMILES) | target | test | system | conditions | IC50 |
| --- | --- | --- | --- | --- | --- |
| CSc1ccc(/C=C2/C(C)=C(CC(=O)O)c3cc(F)ccc32)cc1 | PDE8A | enzyme activity, inhibitor | – | – | > 100 µM |
| CC(C)c1cccc2c(/C=C/c3ccccc3)cc(-c3ccc(-c4ccc(C(=O)O)cc4)[nH]3)nc12 | RARG | reporter gene, antagonist | – | – | > 3.3 µM |
| CNC(=O)c1cc2c(Oc3ccc(NC(=O)C4(C(=O)Nc5ccc(F)cc5)CC4)cc3)ccnc2cc1OC | Ephrin type-A receptor 8 (EPHA8, Homo sapiens, UniProt P29322) | enzyme activity, inhibitor, radiometric | – | – | 0.034 µM |
| O=C(Nc1ccccc1C=NNS(=O)(=O)c1ccc2ccccc2c1)c1cc([N+](=O)[O-])cc([N+](=O)[O-])c1 | murD | enzyme activity, inhibitor, absorbance | – | – | 49 µM |
| CCCCC(=O)N(Cc1ccc(-c2ccccc2-c2nnn[nH]2)cc1)[C@H](C(=O)O)C(C)C | BCKDK | enzyme activity, inhibitor | – | – | 1.67 µM |
| CN1CCN(c2ccc(Nc3ncc4cc(C#N)c(=O)n(C5CCCC5)c4n3)cc2)CC1 | Serine/threonine-protein kinase PLK2 (PLK2, Homo sapiens, UniProt Q9NYY3) | enzyme activity, inhibitor | – | – | 2.17 µM |
| COc1cc(/C=C2\SC(=O)NC2=O)cc(F)c1OCCNc1nc2c(cnn2C2CCCC2)c(=O)[nH]1 | PDE8A | enzyme activity, inhibitor | – | – | 0.091 µM |
| CN/C(=N/CCSCc1nc[nH]c1C)NC#N | SLC47A2 | transporter uptake, inhibitor, radiometric | HEK293 | 5 min, pH 8.5 | 3.6 µM |
| CCCCc1nc(Cl)c(CO)n1Cc1ccc(-c2ccccc2-c2nn[nH]n2)cc1 | BCKDK | enzyme activity, inhibitor | – | – | 19.8 µM |
| CN[C@H]1CC[C@@H](c2ccc(Cl)c(Cl)c2)c2ccccc21 | PTPN7 | enzyme activity, inhibitor, fluorescence | – | – | 110 µM |
| N#Cc1ccc(COc2ccccc2C=NNS(=O)(=O)c2ccc3ccccc3c2)cc1 | murD | enzyme activity, inhibitor, absorbance | – | – | 62 µM |
| CCCCC1=NC2(CCCC2)C(=O)N1Cc1ccc(-c2ccccc2-c2nnn[nH]2)cc1 | BCKDK | enzyme activity, inhibitor | – | – | 32.9 µM |
| C=C(C)[C@@H]1CCC(C)=C[C@H]1c1c(O)cc(CCCCC)cc1O | ALOX5 | enzyme activity, inhibitor | – | – | 4.3 µM |
| CCCC[C@H](NC(=O)[C@H](C)c1c(C)[nH]c2ccc(O)cc12)c1ncc(-c2cc3ccccc3nc2OC)[nH]1 | Mu-type opioid receptor (OPRM1, Homo sapiens, UniProt P35372) | cell-free assay | – | – | 4.61 µM |
| CCOc1nc2cccc(C(=O)O)c2n1Cc1ccc(-c2ccccc2-c2nnn[nH]2)cc1 | BCKDK | enzyme activity, inhibitor | – | – | 4.28 µM |
| Cc1ccc(C(=O)Nc2ccc(S(=O)(=O)O)c3cc(S(=O)(=O)O)cc(S(=O)(=O)O)c23)cc1NC(=O)c1cccc(NC(=O)Nc2cccc(C(=O)Nc3cc(C(=O)Nc4ccc(S(=O)(=O)O)c5cc(S(=O)(=O)O)cc(S(=O)(=O)O)c45)ccc3C)c2)c1 | PTPN7 | enzyme activity, inhibitor, fluorescence | – | – | 30 µM |
| O=c1cc(-c2ccc(O)c(O)c2)oc2cc(O)cc(O)c12 | HDAC8 | enzyme activity, inhibitor | – | – | 6.91 µM |
